# In the library only some 1.4% were active in any assay of this set; here they are far more common.
# NR2E3 ag-1: activates human photoreceptor nuclear receptor NR2E3; inhibition of corepressor binding, % at 4.78 µM; 320,000 tested, 0.12% active; AID 2300; GST-NR2E3/biotin-RetCOR TR-FRET, 1536-well;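 active = percent inhibition above the cutoff of mean plus 3 SD of all tested compounds, set per screening campaign, cut at about 20% in these data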;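 also: 0% = DMSO wells and 100% = biotin wells as full block of FRET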
#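 system = GST-tagged NR2E3 plus biotinylated RetCOR corepressor | input = 1.35 nM GST-NR2E3 | also added = 7 nM biotin-RetCOR | schedule = 5 h incubation at 4 °C | measured by = TR-FRET with europium anti-GST and streptavidin-D2, 340 nm excitation | read-out = percent loss of FRET ratio relative to control wells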
# PG9 Ab binder: small molecules binding HIV-1 gp120 antibody PG9. AID 624416. 360,000 tested, 0.43% active. inhibition, % at 6.7 µM. TR-FRET gp120-PG9 antibody binding; in the data active = inhibition above about 8.5%
# NR2E3 ag-2: agonists of human NR2E3 nuclear receptor. Q9Y5X4. 360,000 tested, 0.35% active. inhibition of corepressor binding, % at 3.98 µM. CHO-S Gal4-NCOR/VP16-NR2E3 two-hybrid, luciferase;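 active = inhibition above the mean of all tested compounds plus 3 SD, cut at about 70% in these data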;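 also: 0% = DMSO with NR2E3 transfected cells and 100% = cells lacking NR2E3 construct; higher means lower luciferase signal from less NR2E3 corepressor binding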
# Rev-erbA mod: modulators of human Rev-erb alpha DNA binding; AID 1259318; Rev-erbα–FITC-DNA binding, fluorescence polarization, 90 min; activity, % at 10 µM; 370,000 tested, 0.79% active;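 active = activity above about 14%, limit read from the data; passing the limit was not always enough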;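 also: 0% = DMSO wells with 35 nM protein and 100% = DMSO wells with 750 nM protein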
# Target sequence (P20393 whole entry, looked up): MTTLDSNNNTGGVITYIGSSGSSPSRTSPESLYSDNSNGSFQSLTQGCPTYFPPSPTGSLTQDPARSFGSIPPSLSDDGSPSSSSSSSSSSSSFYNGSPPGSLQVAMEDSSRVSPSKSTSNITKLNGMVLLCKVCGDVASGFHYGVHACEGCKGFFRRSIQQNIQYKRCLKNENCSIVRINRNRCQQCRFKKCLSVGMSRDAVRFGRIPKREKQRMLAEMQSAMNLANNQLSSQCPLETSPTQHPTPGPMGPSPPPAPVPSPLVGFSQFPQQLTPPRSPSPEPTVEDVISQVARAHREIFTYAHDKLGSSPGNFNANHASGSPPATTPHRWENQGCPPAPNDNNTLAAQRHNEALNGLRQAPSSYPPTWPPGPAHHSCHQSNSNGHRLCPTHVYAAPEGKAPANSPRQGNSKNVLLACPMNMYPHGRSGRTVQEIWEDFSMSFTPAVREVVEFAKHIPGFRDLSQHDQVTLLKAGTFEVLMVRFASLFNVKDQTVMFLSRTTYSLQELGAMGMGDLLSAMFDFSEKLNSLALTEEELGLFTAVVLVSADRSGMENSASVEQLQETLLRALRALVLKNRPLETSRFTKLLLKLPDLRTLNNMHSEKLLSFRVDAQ
# NR2E3 ag conf: NR2E3 agonism confirmed in two-hybrid assay. AID 624378. inhibition, % at 3.98 µM. CHO-S mammalian two-hybrid NR2E3-NCOR, luciferase luminescence. 2,300 tested, 51% active. shares compounds with NR2E3 ag-2;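 active = average inhibition above a cutoff equal to the mean inhibition of all tested compounds plus one SD, cut at about 70% in these data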;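 also: 0% = DMSO in NR2E3 cells and 100% = DMSO in cells lacking NR2E3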
# VP16 counter: GAL4-VP16 reporter inhibition in NR2E3 agonist counterscreen. 2,300 tested, 29% active. inhibition, % at 3.98 µM. CHO-S GAL4-VP16 luciferase reporter, luminescence. shares compounds with NR2E3 ag-2;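 active = mean inhibition above a cutoff equal to the average over all tested compounds plus one standard deviation, cut at about 70% in these data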;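 also: luciferase from a UAS reporter driven by GAL4-VP16 transactivation; 0% = DMSO with VP16-transfected cells and 100% = DMSO with cells lacking VP16; higher means less reporter light so more repression of VP16 activity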
# Numbers without * were called inactive; · = no result shown.
SMILES,NR2E3 ag-1,PG9 Ab binder,NR2E3 ag-2,Rev-erbA mod,NR2E3 ag conf,VP16 counter
COC(=O)C1CN(Cc2cn(Cc3ccccc3)nn2)CCS(=O)(=O)N1Cc1ccc(F)cc1 (stereo unspecified),·,·,·,-1.8,·,·
OCC1OC(n2ccc3c2ncn2ncnc32)C(O)C1O (stereo unspecified),·,-3.1,57.5,4.7,7.5,12.6
O=c1cc(N2CCN(c3cccc(Cl)c3)CC2)[nH]c(=O)n1C1CCCCC1,0.4,-1.1,56.9,19.5,92.6*,27.5
O=C(NCc1ccccc1Cl)c1cccc2c1C(=O)c1ccc(-c3ccc(OC(F)(F)F)cc3)cc1S2(=O)=O,·,·,15.4,·,·,·
CCCCCN1CCCCC(NC(=O)c2ccc(F)cc2)C1=O (stereo unspecified),·,·,·,-1.2,·,·
CC(=O)N1c2ccc(S(=O)(=O)N3CCC(C(=O)Nc4cccc(C)n4)CC3)cc2CC1C (stereo unspecified),-3.8,-2.0,49.7,-2.1,17.9,5.5
COC(=O)[C@]12CCCCC=C1N(Cc1ccc(OC)cc1)C(=O)[C@@H]2CC(=O)NCc1cccs1,·,·,·,1.3,·,·
Cn1nnnc1Sc1ncnc2scc(-c3ccccc3)c12,-0.3,-0.1,63.1,3.7,-17.9,9.6
CCCCCNC(=O)C(c1cccc2ccccc12)n1c(=O)c(-c2ccccc2)nc2ccccc21 (stereo unspecified),·,0.5,·,-3.7,·,·
Cc1cccc(NC(=O)/C(=C\c2cccs2)NC(=O)c2ccccc2)c1,-0.2,·,56.4,·,5.9,-9.6
Cc1cccc(C)c1OCc1cc(C(=O)N(Cc2c(C)nn(C)c2C)C2CC2)no1,-3.1,1.3,62.3,1.3,61.2,57.9
O=C(c1cc(S(=O)(=O)N2CCN(c3ccccc3)CC2)ccc1Cl)N1CCCCCCC1,2.8,0.5,67.3,-0.5,79.4*,48.4
O=C(Nc1ccc(F)cc1)Nc1cnccn1,-0.6,0.8,1.5,9.1,·,·
CCN(CC)c1ccc(-c2nn3c(-c4ccccc4Cl)nnc3s2)cc1,·,·,·,5.5,·,·
COc1cc(/C=N/Nc2nc(Nc3ccccc3)nc(-n3nc(C)cc3C)n2)cc(OC)c1OC,-1.1,-3.1,67.9,0.2,-13.7,-44.8
CCn1c(SCc2nc3ccccc3c(=O)[nH]2)nc2ccccc2c1=O,-2.4,-0.9,2.7,1.7,·,·
C[C@H]1[C@@H](OC(=O)NCc2ccco2)CC[C@@]23CCCN2C(=O)CCC[C@@H]13,·,·,·,5.2,·,·
O=C(NCCNC(=O)c1ccccc1O)c1ccccc1O,-0.9,-1.1,-12.6,2.7,·,·
CN(CC(=O)Nc1ccccc1Cl)C(=O)c1cccc(S(=O)(=O)N2CCN(c3ccccc3)CC2)c1,·,1.9,62.7,5.8,82.3*,62.8
Cc1cc(NC(=O)COc2ccc3c(C)c(C)c(=O)oc3c2)no1,·,-1.8,-2.6,-0.7,·,·
O=C(Nc1ccc(Cl)cn1)c1ccc2c(Cl)c3c(nc2c1)CCC3,0.5,1.2,-10.1,-1.8,·,·
COCC(=O)N(C[C@H]1[C@H](c2ccccc2)[C@@H](CO)N1C(=O)NC(C)C)C(C)C,·,·,·,-2.2,·,·
Cn1nnnc1Sc1ncnc2scc(-c3ccccc3Br)c12,2.7,-1.7,64.1,-0.9,26.7,58.7
CC(C)(C)c1ccc(-c2noc(CCC(N)=O)n2)cc1,-0.4,-1.5,79.9*,-4.6,77.8*,77.4*
O=C(NC1CCCC1)C1(C(=O)C2CC2)CC(c2ccccn2)=NO1 (stereo unspecified),·,·,·,-2.4,·,·
SMILES,NR2E3 ag-1,PG9 Ab binder,NR2E3 ag-2,Rev-erbA mod,NR2E3 ag conf,VP16 counter
O=c1c2c(nc3c(-c4ccc(Cl)cc4)c[nH]n13)CCC2,-5.8,0.3,77.4*,0.7,66.0,49.6
CN(CC(=O)Nc1ccccc1Cl)C(=O)c1cccc(S(=O)(=O)N2CCN(Cc3ccccc3)CC2)c1,0.8,-0.3,101.6*,-1.0,63.5,46.2
COc1ccc(-c2csc(NC(=O)c3ccccc3NS(=O)(=O)c3ccc(C)cc3)n2)cc1,0.3,-0.9,95.0*,-0.1,98.2*,84.7*
Cc1cc(C)cc(NC(=O)c2ccc([N+](=O)[O-])o2)c1,·,-0.1,83.5*,1.7,51.5,40.9
O=c1cc(-c2ccccc2)nc2c(-c3ccccc3)c(C(F)(F)F)[nH]n12,-0.5,2.4,58.4,-8.2,100.3*,76.5*
COc1ccc(NC(=O)/C(Cl)=C(/Cl)S(=O)Cc2ccccc2)cn1 (stereo unspecified),1.6,-1.1,90.0*,-5.2,95.1*,41.5
Oc1ccc(CCNc2ncnc3ccc(Cl)cc23)cc1,1.0,0.6,91.2*,-3.5,93.0*,87.0*
CCOC(=O)N1CCN(C(=O)C[C@H]2C[C@@]3(C(=O)OC)C(=C[C@H](C(C)C)O[C@@H]3C3CC3)N(Cc3ccco3)C2=O)CC1,·,·,·,-3.1,·,·
CCc1cc2c(-c3ccccc3)cc(=O)oc2c(CN2CCOCC2)c1O,4.5,-1.9,-18.8,7.2,·,·
C[C@@H]1[C@@H](O)C[C@@]2(C[C@H](O)c3cc(Cl)cc(Cl)c3O2)O[C@H]1c1ccccc1Cl,·,·,·,2.6,·,·
Cc1ccc(NC(=S)NC2CCSc3ccccc32)cc1C (stereo unspecified),1.0,-1.9,66.0,-2.2,-7.7,17.1
O=C(COc1ccccc1O)NNc1ccccc1,-0.1,-2.4,60.6,-0.8,46.7,11.0
CC(C)NC(=O)N[C@H]1C[C@@H]2O[C@H](CO)CC[C@@H]2O[C@@H]1CCc1ccc(-c2ccccc2F)cc1,·,·,·,5.2,·,·
O=C(c1ccccc1)C1CCN(c2ncnc3sccc23)CC1,·,·,·,3.4,·,·
CCc1c(C)nc2ncnn2c1NCCc1ccc(OC)cc1,-0.7,-1.5,84.2*,1.2,89.2*,65.6
c1ccc(-c2ccc(CNc3nc(-c4ccccn4)nnc3-c3ccccc3)cc2)cc1,·,·,·,2.4,·,·
COc1ccc(S(=O)(=O)Nc2ccccc2C(=O)Nc2nc(-c3ccc(F)cc3)cs2)cc1OC,0.2,0.2,58.8,-1.5,97.1*,83.4*
CCC(=O)N1CCC(C(=O)NC2CCCc3ccccc32)CC1 (stereo unspecified),·,·,·,0.4,·,·
CN1C(=O)[C@@](O)(c2cccn2C)c2cc(Cl)ccc21,·,·,·,1.6,·,·
Cc1ccc(-n2c(SCC(=O)Nc3ccc(S(=O)(=O)Nc4cc(C)nc(C)n4)cc3)nnc2-c2cccs2)cc1,·,·,·,-5.4,·,·
CCCCOCCCNC(=O)C[C@@H]1C(=O)N(Cc2ccc(OC)cc2)C2=CCN(C(=O)OC(C)(C)C)C[C@]21C(=O)OCC,·,·,·,2.2,·,·
CCOC(=O)N1CCN(C(=O)C[C@H]2C[C@@]3(C(=O)OC)C(=C[C@H](COCc4ccccc4)O[C@@H]3C)N(CCc3ccc(OC)c(OC)c3)C2=O)CC1,·,·,·,2.1,·,·

# Assay outcomes: PubChem, several laboratories
